# Source: PubChem BioAssay
# Only some compounds are listed: those with a hit (about 8.2% of all), similar ones and a draw of the others.
# D1 mod – D1 CRE-luciferase signal change, two-sided – cell-based, HEK293 D1, dopamine EC30, D1 allosteric modulator project, primary screen; dopamine EC30 potentiation; actives deviate in either direction; B-score at 10 µM; 58,000 tested, 5.9% active; AID 641, 2007;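 active = luminescence count or its row- and column-corrected plate score outside the 99.7% band of the plate's sample wells, on either side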
# M1 antagonist – antagonists of rat M1 muscarinic receptor; 64,000 tested, 3.4% active; B-score at 10 µM; Muscarinic acetylcholine receptor M1 (Rattus norvegicus), P08482; CHO-M1 cells, Fluo-4 calcium, ACh EC80 antagonist mode; hits give low values; AID 628, 2007;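 active = calcium fluorescence response, raw or row-and-column corrected B-score, differing from the plate sample mean either way at a set confidence level, mostly lower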
# RORA act – activators of orphan receptor RORA, primary screen, cell-based, luminescence; activation, % at 10 µM; Nuclear receptor ROR-alpha (Homo sapiens), P35398; AID 560, 2006; CHO-K1 Gal4-RORA LBD luciferase reporter; percent increase over mock-subtracted basal signal; 65,000 tested, 1.5% active;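 active = activation above the mean of all tested compounds plus 3 SD, cut at about 49% in these data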;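 also: 0% = DMSO-treated RORA cells and 100% = added signal equal to DMSO minus mock-transfected cells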
# Target sequence (P35398 whole entry, looked up, the tested form may be a part): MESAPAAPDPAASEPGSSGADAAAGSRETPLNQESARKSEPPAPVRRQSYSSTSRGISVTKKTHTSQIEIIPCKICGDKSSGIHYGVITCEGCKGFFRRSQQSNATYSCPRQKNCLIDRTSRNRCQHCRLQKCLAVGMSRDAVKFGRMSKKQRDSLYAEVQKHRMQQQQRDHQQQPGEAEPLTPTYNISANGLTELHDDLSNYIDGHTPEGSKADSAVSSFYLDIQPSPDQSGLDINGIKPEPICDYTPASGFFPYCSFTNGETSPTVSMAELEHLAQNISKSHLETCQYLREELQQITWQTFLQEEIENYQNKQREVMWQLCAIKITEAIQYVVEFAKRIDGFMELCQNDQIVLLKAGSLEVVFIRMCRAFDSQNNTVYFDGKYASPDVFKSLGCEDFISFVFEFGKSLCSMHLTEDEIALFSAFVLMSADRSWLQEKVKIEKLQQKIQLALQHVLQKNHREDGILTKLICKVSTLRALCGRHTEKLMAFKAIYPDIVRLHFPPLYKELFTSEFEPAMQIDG
# HePTP inh – inhibitors of human HePTP phosphatase, primary screen, biochemical, absorbance, leukemia target. inhibition, % at 20 µM. Tyrosine-protein phosphatase non-receptor type 7 (Homo sapiens), P35236. AID 521, 2006. 110,000 tested, 0.64% active. recombinant HePTP phosphatase activity, OD absorbance; in the data active = inhibition above about 50%; inconclusive = no clear call, values can overlap the other calls;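 also: plate controls were vehicle for no effect and reference inhibitor for full effect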
# M1 agonist – M1 muscarinic receptor agonists, primary screen, CHO-M1 cells, Fluo-4 calcium, agonist mode. Fluo-4 calcium fluorescence; hits give high values. Muscarinic acetylcholine receptor M1. 64,000 tested, 3% active. B-score at 10 µM;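 active = fluorescence rise, raw or as B-score row- and column-corrected plate score, outside the 99.7% band of its plate's samples, either direction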
# SF1 activator – activators of human SF-1, primary screen, cell-based, CHO-K1, Gal4-SF-1 LBD, luciferase luminescence; activation, % at 10 µM; Steroidogenic factor 1 (Homo sapiens), Q13285; 65,000 tested, 1.9% active; CHO-K1 Gal4-SF-1 LBD luciferase reporter; % increase over DMSO SF-1-specific signal; AID 522, 2006;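 active = activation above the mean activation of all tested compounds plus 3 SD, cut at about 50% in these data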
#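 material = CHO-K1 cells with Gal4–hSF-1 LBD chimera plus Gal4-driven luciferase | compound = 10 µM single point, 1% DMSO | incubation = 20 h compound exposure at 37 °C after 1 h cell settling | measured by = SteadyLite luciferase luminescence | evaluation = percent activation relative to DMSO median and mock-transfected background | control set = DMSO negative control and −SF1 background wells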
# M1 ag confirm – rat M1 muscarinic receptor agonists, confirmation, CHO-M1 cells, Fluo-4 calcium, duplicate retest; fluorescence change (max-min) at 10 µM; 1,700 tested, 19% active; Fluo-4 calcium fluorescence, agonist mode; actives lie on both sides; shares compounds with M1 agonist;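 active = fluorescence change differs from the solvent-only DMSO control mean at a set confidence level in both duplicate runs; inconclusive = differs from solvent-only control mean in just one of two runs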;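 also: an EC20 dose of acetylcholine follows compound addition during the same imaging run; raw fluorescence intensity difference in instrument units with no normalization to controls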
# M4 agonist ctr – agonist activity at rat M4 receptor, confirmation, counter-screen for M1 allosteric modulator project, cell-based, agonist mode | shares compounds with M1 agonist | AID 1741, 2009 | fluorescence change (max-min) at 10 µM | CHO M4/Gqi5 cells, Fluo-4 calcium fluorescence; actives lie on both sides | 1,700 tested, 9% active;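 active = fluorescence change differing from the plate's solvent-only control wells at 99.7% confidence in both duplicates, whether higher or lower; inconclusive = differs from solvent controls in only one of two duplicates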
# The depositor's hits bear a star; ? = inconclusive; . = no result given; + = active, no number.
SMILES,D1 mod,M1 antagonist,RORA act,HePTP inh,M1 agonist,SF1 activator,M1 ag confirm,M4 agonist ctr
NC1=NC2(CCCCC2)N=C(Nc2ccc(Cl)cc2)N1,.,.,.,-2,.,.,.,.
COc1ccc(C(=O)N2CCN(C3CCCC(C)C3)CC2)cc1 (stereo not drawn),.,.,.,4,.,.,.,.
O=C(Nc1ncc(Cc2ccc(Cl)c(Cl)c2)s1)c1cccc([N+](=O)[O-])c1,.,.,.,-5,.,.,.,.
CCOc1ccccc1-n1nnnc1SCC(=O)NC(=O)NCc1ccco1,-1.5,-0.26,-7,20,3.3*,4,-6.2,-30
CC(C)(C)C1CCc2c(sc(NC(=O)c3cc(C4CC4)on3)c2C#N)C1 (stereo not drawn),0.37,-0.037,14,6,0.99,-9,.,.
Cc1ccc(/C=C2\C(=O)NC(=S)N(c3ccc(Br)cc3)C2=O)o1,.,.,.,33,.,.,.,.
CN1CC=C2C(C#N)=C(N)C(C#N)(C#N)C(CCc3ccccc3)C2C1 (stereo not drawn),-2.6,-1.1,4,12,18*,8,91*,37
COc1ccc(OC)c(N(CC(=O)Nc2cccnc2)S(=O)(=O)c2ccc(OC)c(OC)c2)c1,.,-0.95,-11,8,2.2*,-8,-12,?
O=C(c1cnc(N2CCN(c3ncccn3)CC2)c2ccccc12)N1CCN(c2ccccn2)CC1,-1.5,-1.3,-10,10,12*,8,-10,-12
COc1cc2c(cc1OC)CN(C(=O)c1cc3ccccc3oc1=O)CC2,1,-0.69,10,3,0.43,22,.,.
CCOc1ccc(NC(=O)c2c(NC(=O)c3cccnc3)sc3c2CCC3)cc1,.,.,.,-10,.,.,.,.
Cc1cc(S(=O)(=O)NCC(=O)O)ccc1F,.,0.24,3,6,5*,12,-12,-17
Cc1ccc(-c2nn[nH]n2)o1,-0.68,0.095,-8,-4,4.3*,-4,-15,?
CC(=O)c1c(C)n(CC(=O)NCc2ccc3c(c2)OCO3)c2ccccc12,-1.7,-0.49,-9,0,3.4*,-5,?,-37
COc1cc(C2CC(=O)c3c([nH]c(C(=O)OCCOC(C)C)c3C)C2)cc(OC)c1OC (stereo not drawn),-5.8,0.22,-25,4,3.2*,-34,-33*,-20
COC(=O)c1cccc(NC(=O)CSc2nnnn2C)c1,0.082,0.6,12,0,-0.39,9,.,.
O=C(CCNC(=O)Cn1ccc2ccccc2c1=O)NCCCN1CCN(c2ccccc2F)CC1,-0.62,0.27,-5,-3,-0.045,17,.,.
CCOc1c(C(N)=O)c(-c2ccccc2)c2c(=O)[nH]c3ccccc3n12,0.09,-0.014,12,0,-0.55,-30,.,.
c1ccc2c(c1)CCCN2Cc1nnc2n1CCCCC2,.,0.13,4,-4,+,3,?,-33
O=C(Nc1ccccc1C(=O)NC(Cc1c[nH]c2ccccc12)C(=O)O)c1ccco1 (stereo not drawn),-0.32,0.013,-4,2,-2.6*,6,-28*,-67
COc1cc(/C=C2/SC(=S)NC2=O)cc(Br)c1OCc1ccccc1F,.,.,.,41,.,.,.,.
CCOC(=O)C(CC)n1cnc2c(nnn2-c2ccc(C)cc2)c1=O (stereo not drawn),-0.56,0.53,0,-12,6.4*,9,-22,-71*
O=C(Nc1ccccc1)NC1CCN(CCCN2C(=O)c3ccccc3C2=O)CC1,1,.,-27,6,.,1,.,.
COc1ccc(OC)c(N(CC(=O)Nc2ccc3c(c2)OCO3)S(=O)(=O)c2ccccc2)c1,-2,0.5,7,-1,2.8*,0,?,?
CCOC(=O)c1c(C)n(C)c2ccc(OCC(O)Cn3nc(C)cc3C)cc12 (stereo not drawn),0.86,-0.36,-11,12,2.7*,-11,?,-40
SMILES,D1 mod,M1 antagonist,RORA act,HePTP inh,M1 agonist,SF1 activator,M1 ag confirm,M4 agonist ctr
O=C(Cc1cccs1)Nc1cccc(C(=O)Nc2ccco2)c1,0.058,-0.43,-6,0,5.5*,5,-4.1,?
Cc1ccc(C)c(N2CCN(C(=O)c3cc4ccccn4n3)CC2)c1,1.7,-0.77,-14,2,31*,-11,55,10
CCOC(=O)C1CCN(CC(=O)N2C(C)CCCC2C)CC1 (stereo not drawn),-1,-1.2,-20,7,1.6,4,.,.
CC1(C)CC(=O)C2=C(C1)NC1=C(C(=O)CC(C)(C)C1)C2c1ccc(I)cc1,.,.,.,-12,.,.,.,.
CCCOC(=O)c1ccc(OCC(O)Cn2c(C)nc3ccccc32)cc1 (stereo not drawn),-3.2*,-0.29,-40,9,5.7*,-36,?,-84
CCOC(=O)c1[nH]c2cc(OC)c(OC)cc2c1NC(=O)C(C)N1CCN(Cc2ccccc2)CC1 (stereo not drawn),1.9,-4.3*,-21,2,3.8*,-12,?,-31
COc1ccc2c(c1)CC/C(=C/Nc1ccc3c(c1)OCO3)C2=O,.,.,.,1,.,.,.,.
CCOC(=O)COc1ccc(S(=O)(=O)NCc2ccncc2)cc1,0.13,-2.4,-19,5,7.6*,-3,-6.9,?
O=C(Nc1ccc(N2CCOCC2)c(Cl)c1)c1ccc(Br)o1,-5*,-2.5*,55*,2,11*,67*,-8.3,-16
O=c1oc(-c2cccs2)nc2sc3c(c12)CCCCC3,-1.6,0.31,-3,5,-0.13,5,.,.
COc1ccc(C(=O)Nc2nnc(Cc3ccc(OC)c(OC)c3)s2)cc1,.,.,.,6,.,.,.,.
Cc1c(NC(=O)c2cc(-c3ccccc3)nc3ccccc23)cccc1[N+](=O)[O-],.,.,.,4,.,.,.,.
CC(C)n1c(N2CCN(CC(=O)Nc3ccc4c(c3)OCCO4)CC2)nc2ccccc21,0.072,-1.2,5,7,4*,2,-22*,?
CN1CC=C2C(C#N)=C(N)C(C#N)(C#N)[C@H](c3cccc(Cl)c3)C2C1 (stereo partly drawn),-2.5,-0.18,-11,2,54*,-11,173*,112
CCOC(=O)N1CCN(c2ncnc3c2cnn3-c2ccc(OC)cc2)CC1,.,0.41,18,6,-0.3,4,.,.
CCOc1ccccc1OCC(=O)Nc1ccc(N2CCCCC2)cc1,-0.053,-0.53,-8,6,-0.5,10,.,.
O=C(NCc1ccccc1)C1CC(=O)N(c2ccc(F)cc2)C1 (stereo not drawn),.,.,.,-2,.,.,.,.
